TAAR1 antag = human TAAR1 antagonists, primary screen, Fluo-8 calcium fluorescence, CHO RD-HGA16 cells | Trace amine-associated receptor 1 (Homo sapiens), Q96RJ0 | antagonist | inhibition, % at 3 µM | 1.5% of 360,000 active | AID 624466, 2012;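 active = inhibition above a per-plate cutoff, the mean inhibition of test compounds on that plate plus 3 SD, cut at about 49% in these data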;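 note: 0% = DMSO plus EC80 beta-PEA response and 100% = DMSO alone without agonist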
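Test system: hTAAR1-expressing CHO RD-HGA16 cells, Gα16-coupled; Probe or stimulus: EC80 β-phenethylamine stimulus; Compound dosing: single nominal final test compound concentration of 3 µM; Timing: 140 s kinetic read after compound, 140 s after agonist; Signal: Fluo-8 calcium-sensitive fluorescence; Measure: % inhibition of agonist calcium response; Controls: DMSO and EC80 PEA controls.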
CRFBP-R2 block = antagonists of CRF-BP/CRF-R2 complex, primary screen, cell-based, HEK293, calcium dye fluorescence, uHTS; CRF-induced calcium fluorescence; inhibition, % at 11.8 µM; 0.59% of 350,000 active;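 active = inhibition of the ligand-induced calcium signal above about 50% at the single tested concentration, limit read from the data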
TMEM16A act = TMEM16A chloride channel activators or potentiators, primary screen, cell-based, HTS. HEK293 TMEM16A/YFP-H148Q/I152L, iodide quench fluorescence; active compounds read low. B-score at 10 µM. 0.3% of 340,000 active. AID 623877, 2012;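 active = fluorescence-ratio B-score plate-corrected deviation score at least 3 library SD below zero, with starting fluorescence score within 5 deviations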;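 note: channel opened by trigger with iodide after compound preincubation; score built on the fluorescence ratio of max minus min over baseline; more negative score means more quench and so TMEM16A activation or potentiation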
Target sequence (Q8BHY3 whole entry, looked up): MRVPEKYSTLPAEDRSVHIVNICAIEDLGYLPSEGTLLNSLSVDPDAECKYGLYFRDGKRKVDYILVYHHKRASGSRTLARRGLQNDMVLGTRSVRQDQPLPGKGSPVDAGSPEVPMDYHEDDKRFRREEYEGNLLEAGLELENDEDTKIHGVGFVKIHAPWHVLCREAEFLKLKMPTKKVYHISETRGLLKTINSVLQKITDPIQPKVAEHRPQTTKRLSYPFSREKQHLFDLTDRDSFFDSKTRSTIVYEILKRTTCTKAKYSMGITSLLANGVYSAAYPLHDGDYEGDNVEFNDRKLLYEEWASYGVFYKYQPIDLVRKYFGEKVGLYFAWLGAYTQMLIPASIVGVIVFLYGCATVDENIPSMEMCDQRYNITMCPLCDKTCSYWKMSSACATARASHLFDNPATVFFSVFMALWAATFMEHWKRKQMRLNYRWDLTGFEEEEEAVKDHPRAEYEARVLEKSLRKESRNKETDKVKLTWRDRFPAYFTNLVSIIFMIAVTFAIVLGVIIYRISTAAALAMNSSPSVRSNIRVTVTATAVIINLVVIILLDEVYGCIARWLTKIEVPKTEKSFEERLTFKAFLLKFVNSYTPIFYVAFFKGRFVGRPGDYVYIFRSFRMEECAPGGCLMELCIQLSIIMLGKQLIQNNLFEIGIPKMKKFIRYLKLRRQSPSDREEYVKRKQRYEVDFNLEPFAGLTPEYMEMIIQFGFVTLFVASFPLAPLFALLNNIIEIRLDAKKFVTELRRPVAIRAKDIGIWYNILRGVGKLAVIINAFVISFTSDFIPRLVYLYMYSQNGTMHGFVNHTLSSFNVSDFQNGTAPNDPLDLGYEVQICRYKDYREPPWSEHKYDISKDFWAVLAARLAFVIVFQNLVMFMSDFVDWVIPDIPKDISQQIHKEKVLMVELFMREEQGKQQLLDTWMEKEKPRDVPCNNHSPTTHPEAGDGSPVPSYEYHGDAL
TAAR1 ag = human TAAR1 agonists, primary screen, Fluo-8 calcium fluorescence, CHO RD-HGA16 cells; vehicle wells 0%, saturating PEA agonist 100%; 0.99% of 360,000 active; AID 624467, 2012; Trace amine-associated receptor 1 (Homo sapiens), Q96RJ0; activation, % at 3 µM;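 active = activation above the mean activation of all test compounds in the run plus 3 SD, cut at about 38% in these data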
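Assay system – CHO-derived RD-HGA16 cells with stable Gα16 and human TAAR1 · Compound dosing – one-point dosing at 3 µM (nominal) · Incubation – 17-24 h seeding, 75 min 37 °C dye, 30 min RT · Measured by – kinetic Fluo-8 calcium fluorescence · Control set – DMSO vehicle as 0%, PEA at EC100 as 100% · Repeats – single well for each compound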
ANO1 block = TMEM16A chloride channel inhibitors, primary screen, cell-based, HTS; HEK293 TMEM16A/YFP iodide influx fluorescence, ionomycin; AID 588511, 2011; Anoctamin-1 (Mus musculus), Q8BHY3; normalized B-score (activity score, 25-100; higher = stronger inhibition) at 10 µM; 1.2% of 310,000 active;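 active = ratio plate-corrected score three or more library SD toward inhibition, starting fluorescence score within five deviations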;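 note: score derived from kinetic fluorescence span divided by baseline fluorescence per well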
CRFBP-R2 agonist = agonists of CRF-BP/CRF-R2 complex, primary screen, cell-based, HEK293, calcium dye fluorescence, uHTS; CRF-binding protein / CRF receptor 2 complex (human); calcium dye fluorescence (FLIPR); percent of saturating CRF peptide response; activation, % at 13.2 µM; 0.46% of 350,000 active; AID 588473, 2011;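 active = activation of at least 50%, plus an integration ratio under a set limit after plate pattern correction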;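 note: plate controls were neutral control wells without compound for no effect and CRF at EC100 for full effect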
TAAR1 nonsel count = nonselective antagonists in TAAR1 counter-screen cells, counter-screen for hTAAR1 antagonist project, cell-based, fluorescence, calcium; inhibition, % at 3 µM; 77% of 2,400 active; counterscreen cell line, antagonist mode; shares compounds with TAAR1 antag; in the data active = inhibition above about 22%;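 note: CHO-Ga16 host cells stimulated with ATP at an EC80 level; 0% = agonist EC80 plus vehicle and 100% = vehicle without agonist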
TAAR1 ant conf = human TAAR1 antagonists, retest of hits, confirmation, cell-based, fluorescence | shares compounds with TAAR1 antag | TAAR1-expressing cells, fluorescence antagonist read-out | inhibition, % at 3 µM | 40% of 2,400 active; in the data active = inhibition above about 49%;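 note: CHO-Ga16 host cells challenged with agonist PEA near its EC80; 0% = agonist at EC80 plus vehicle and 100% = vehicle with no agonist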
Ga16 ag counter = calcium activation in Ga16-expressing cells, counter-screen for TAAR1 antagonist project, cell-based, fluorescence; 18% of 2,400 active; AID 651953, 2012; shares compounds with TAAR1 antag; agonist counterscreen; activation, % at 3 µM; in the data active = activation above about 12%;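 note: 0% = vehicle wells and 100% = saturating stimulus response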
TAAR1 ag counter = TAAR1 activation by candidate antagonists – cell-based, fluorescence, counter-screen for TAAR1 antagonist project; shares compounds with TAAR1 antag; hTAAR1 cell line, agonist mode; activation, % at 3 µM; 2% of 2,400 active; AID 651955, 2012; in the data active = activation above about 37%;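 note: CHO cells stably expressing TAAR1 with calcium dye readout; 0% = DMSO vehicle and 100% = full agonist response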
Active calls of the source: *; i = inactive; · = no result given. Hits are enriched below; roughly 3.9% of the tested compounds scored in any of these assays.

SMILES | TAAR1 antag | CRFBP-R2 block | TMEM16A act | TAAR1 ag | ANO1 block | CRFBP-R2 agonist | TAAR1 nonsel count | TAAR1 ant conf | Ga16 ag counter | TAAR1 ag counter
CSc1sccc1/C=C(/C#N)C(=O)c1ccco1 | 50* | 14 | i | 3 | i | 2 | 33* | 57* | 7 | 10
O=C(N/N=C/c1ccc(OCc2ccccc2)cc1)c1cc[n+](Cc2ccccc2)cc1 | -9 | 3 | i | 5 | i | -3 | · | · | · | ·
CCCc1cc(=O)oc2c3c(cc(OCC(=O)N4CCC(C(=O)O)CC4)c12)OC(C)(C)CC3 | 6 | · | · | 0 | · | · | · | · | · | ·
C[C@@H]1COC(=O)[C@H](NC(=O)OCC2c3ccccc3-c3ccccc32)C/C=C\C[C@@H](CC(=O)N(CCO)Cc2ccccc2)C(=O)N1 | · | -1 | i | · | · | -1 | · | · | · | ·
O=C(COc1ccc(-c2ccccc2)cc1)N/N=C/c1cc(O)ccc1Br | 53* | -6 | i | -1 | i | 1 | 22* | 28 | 1 | 0
CC(=O)Nc1ccc(-c2cc(N)n(-c3ccccc3)n2)cc1 | -27 | 4 | i | 8 | i | -2 | · | · | · | ·
COc1ccc(C(=O)N2CCCC(c3cc(C(=O)NCc4ccccc4)no3)C2)cc1 (stereo unspecified) | -19 | · | · | 3 | · | · | · | · | · | ·
O=C(c1cn(-c2ccccc2)nc1-c1cccs1)N1CCN(c2ccc(F)cc2)CC1 | 56* | -31 | i | 9 | i | 2 | 17 | 23 | 2 | 2
O=C(NC(Cc1ccccc1)C(=O)N1CCc2ccccc2C1)c1ccccc1 (stereo unspecified) | 55* | 1 | i | 8 | i | 1 | 26* | 46 | 7 | 5
O=C(Nc1cccc(NC(=O)c2ccco2)c1)c1ccccc1 | -1 | -7 | i | -1 | i | -1 | · | · | · | ·
CC(=O)Nc1ccc(S(=O)(=O)N2CCN(C(=O)c3ncoc3-c3cccc(C)c3)CC2)cc1 | -19 | -6 | i | 2 | i | 1 | · | · | · | ·
CCC1CN(C(=O)N2CCC(C(=O)Nc3ccccc3OC)CC2)c2ccccc2O1 (stereo unspecified) | 61* | -5 | i | 14 | i | 0 | 22* | 42 | 10 | 13
CC(Cc1cccs1)NC(=S)Nc1ccc(Cl)c(Cl)c1 (stereo unspecified) | 15 | -31 | i | 16 | i | 0 | · | · | · | ·
O=C(c1ccc(CS(=O)Cc2ccc(Cl)cc2)o1)N1CCN(c2ccc(F)cc2)CC1 (stereo unspecified) | 72* | 5 | i | 24 | i | 1 | 15 | 11 | 4 | 5
O=C(NCCc1ccccc1)c1ccc(NC(=O)C2CCC2)cc1 | 17 | -11 | · | 5 | · | -3 | · | · | · | ·
CSCCC(NS(=O)(=O)c1ccc2c(c1)OCCO2)C(=O)N(C)Cc1ccc(F)cc1 (stereo unspecified) | 76* | -7 | i | 15 | i | 0 | 31* | 63* | 13* | 12
COC(=O)[C@@]1(Sc2ccc(C)cc2)CC(=O)N(c2ccccc2)[C@@H]1c1ccccc1 | 95* | · | · | 8 | · | · | 39* | 78* | 7 | 8
c1ccc(-c2cc3c(N4CCN(c5ncccn5)CC4)ncnc3s2)cc1 | 55* | -9 | i | 5 | i | -2 | 30* | 50* | 4 | 6
O=C(Nc1ccc(-c2nc3ccccc3[nH]2)cc1)c1ccccc1NS(=O)(=O)c1ccc(F)cc1 | 78* | 2 | i | 9 | i | -2 | 42* | 46 | 6 | -1
COc1ccc(C(=O)c2cnc3ccccc3c2-c2ccccc2)cc1 | 57* | 24 | i | 11 | i | -1 | 21 | 44 | 4 | 0
CC(c1ccccc1)N1C(=O)c2ccc(C(=O)Nc3ccccc3C(=O)O)cc2C1=O (stereo unspecified) | -30 | 1 | i | 0 | i | 0 | · | · | · | ·
CCOC(=O)C1CCN(c2nc(C)nc3c2oc2ccccc23)CC1 | 4 | 17 | i | 6 | i | 8 | · | · | · | ·
O=C(Nc1nc(-c2ccc3ccccc3c2)cs1)C1CCN(S(=O)(=O)c2cccs2)CC1 | 104* | 1 | i | 0 | i | 0 | 15 | 3 | 3 | 4
COc1ccc(Cl)cc1NC(=O)NN1CCN(C)CC1 | -11 | -3 | i | 0 | i | -2 | · | · | · | ·
CC(C)CC(C(=O)NC1CCCC1)N(Cc1cccs1)C(=O)c1snc(C(N)=O)c1N (stereo unspecified) | 55* | -3 | i | 7 | i | -1 | 29* | 40 | 6 | 3
N#Cc1cc(NC(=O)c2ccc(Cl)cc2)ccc1Sc1ccccc1 | 73* | · | · | 6 | · | · | 35* | 48 | 9 | 2
Cc1ccccc1-c1nc2cc(NC(=O)C3CC3)ccc2o1 | -7 | -38 | i | 0 | i | 4 | · | · | · | ·
Cc1cc(C)c2nc(-c3ccccn3)cc(C(=O)Nc3ccc(S(=O)(=O)Nc4onc(C)c4C)cc3)c2c1 | · | 41 | i | · | i | 0 | · | · | · | ·
CCCCn1c(N)c(N(CC)C(=O)CSCC(=O)Nc2ccc(OC)cc2)c(=O)[nH]c1=O | -20 | 5 | i | 2 | i | -3 | · | · | · | ·

From PubChem BioAssay
